{
  "source": "paper PMC4259821",
  "about": "(European journal of pharmacology, 2014)",
  "key": {"ICSS in rats": {"test_system": "ICSS in rats", "assay": "Intracranial self-stimulation", "format": "in vivo, rat", "details": "i.p."}, "5HT1A": {"biological_target": "T1, 5HT1A (Homo sapiens, UniProt P08908)", "T1 sequence (P08908 1-422)": "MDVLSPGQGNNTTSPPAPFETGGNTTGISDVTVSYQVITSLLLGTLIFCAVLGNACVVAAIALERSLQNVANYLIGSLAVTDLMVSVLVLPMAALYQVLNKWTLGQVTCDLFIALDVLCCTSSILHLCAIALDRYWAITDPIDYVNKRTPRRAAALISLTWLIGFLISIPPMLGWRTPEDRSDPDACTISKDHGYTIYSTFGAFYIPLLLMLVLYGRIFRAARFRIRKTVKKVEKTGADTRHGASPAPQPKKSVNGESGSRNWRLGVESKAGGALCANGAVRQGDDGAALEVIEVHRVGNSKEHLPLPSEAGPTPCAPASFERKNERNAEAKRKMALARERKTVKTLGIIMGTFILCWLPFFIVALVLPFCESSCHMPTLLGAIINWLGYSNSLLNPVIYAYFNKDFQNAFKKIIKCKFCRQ", "assay": "Calcium mobilization assay, 5-HT1A", "format": "cell-based", "summary_of_the_method": "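CHO-Gα16 cells stably expressing human 5-HT1A, plated overnight at 25,000 cells/well in Ham's F12 with 10% FBS. Calcium 5 dye (1:40) in HBSS, 20 mM HEPES, 2.5 mM probenecid, pH 7.4, for 45 min at 37°C. Agonist mode: compound added at 10 s, fluorescence read 90 s. Antagonist mode: 15 min compound pretreatment, then EC50–EC80 5-HT. Three-parameter logistic fit.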"}, "5HT2A": {"biological_target": "5HT2A (Homo sapiens, UniProt P28223)", "sequence (P28223 whole entry)": "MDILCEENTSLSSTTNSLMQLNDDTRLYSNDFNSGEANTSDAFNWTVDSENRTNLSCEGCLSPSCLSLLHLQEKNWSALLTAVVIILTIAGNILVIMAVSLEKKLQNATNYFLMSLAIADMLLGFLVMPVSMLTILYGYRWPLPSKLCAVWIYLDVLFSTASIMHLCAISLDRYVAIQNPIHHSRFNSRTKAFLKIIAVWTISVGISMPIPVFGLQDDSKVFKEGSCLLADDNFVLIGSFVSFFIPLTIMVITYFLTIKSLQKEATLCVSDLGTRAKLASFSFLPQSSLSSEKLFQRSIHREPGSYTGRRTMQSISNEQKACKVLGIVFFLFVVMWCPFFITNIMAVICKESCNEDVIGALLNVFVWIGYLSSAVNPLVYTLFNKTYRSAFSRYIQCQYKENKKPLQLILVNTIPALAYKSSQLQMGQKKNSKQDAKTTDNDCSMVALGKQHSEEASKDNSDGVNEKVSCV", "assay": "Calcium mobilization assay, 5-HT2A", "format": "cell-based", "summary_of_the_method": "(§1)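 Stable human 5-HT2A or 5-HT2B HEK293 cells were plated overnight on PEI-coated plates at 40,000 or 35,000 cells/well in DMEM-HG, 10% FBS, 15 mM HEPES. Calcium 5 dye was loaded for 45 min at 37°C in HBSS/HEPES/probenecid, pH 7.4. Antagonist mode used 15 min compound pretreatment, then EC50–EC80 5-HT. Peak fluorescence change was fit to a three-parameter logistic.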"}, "5HT2B": {"biological_target": "5HT2B (Homo sapiens, UniProt P41595)", "sequence (P41595 whole entry)": "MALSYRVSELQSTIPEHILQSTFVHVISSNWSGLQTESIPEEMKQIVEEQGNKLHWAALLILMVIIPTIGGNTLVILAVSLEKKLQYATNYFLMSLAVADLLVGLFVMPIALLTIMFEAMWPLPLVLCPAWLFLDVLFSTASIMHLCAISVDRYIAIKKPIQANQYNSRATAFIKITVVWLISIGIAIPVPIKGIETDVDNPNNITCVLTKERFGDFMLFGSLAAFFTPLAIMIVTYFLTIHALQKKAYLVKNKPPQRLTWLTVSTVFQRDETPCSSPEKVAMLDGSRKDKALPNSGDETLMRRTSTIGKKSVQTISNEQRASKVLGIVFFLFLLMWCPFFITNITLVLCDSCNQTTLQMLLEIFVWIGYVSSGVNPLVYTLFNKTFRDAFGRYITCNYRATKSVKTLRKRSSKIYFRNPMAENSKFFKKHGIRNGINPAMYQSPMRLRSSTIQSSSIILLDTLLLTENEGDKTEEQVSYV", "assay": "Calcium mobilization assay, 5-HT2B", "format": "cell-based", "summary_of_the_method": "as §1"}, "hTAAR1": {"biological_target": "T2, hTAAR1 (Homo sapiens, UniProt Q96RJ0)", "T2 sequence (Q96RJ0 1-339)": "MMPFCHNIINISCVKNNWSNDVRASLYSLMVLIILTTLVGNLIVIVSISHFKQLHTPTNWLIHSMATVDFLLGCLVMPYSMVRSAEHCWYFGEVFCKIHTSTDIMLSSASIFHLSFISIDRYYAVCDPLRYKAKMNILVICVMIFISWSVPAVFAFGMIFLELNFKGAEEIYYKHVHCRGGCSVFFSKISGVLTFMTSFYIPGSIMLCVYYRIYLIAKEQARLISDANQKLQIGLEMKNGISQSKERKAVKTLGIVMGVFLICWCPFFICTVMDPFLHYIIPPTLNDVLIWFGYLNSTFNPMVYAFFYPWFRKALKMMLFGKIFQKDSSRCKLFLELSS", "assay": "hTAAR1 cAMP assay", "format": "cell-based"}, "CB1": {"biological_target": "CB1 (Homo sapiens, UniProt P21554)", "sequence (P21554 whole entry)": "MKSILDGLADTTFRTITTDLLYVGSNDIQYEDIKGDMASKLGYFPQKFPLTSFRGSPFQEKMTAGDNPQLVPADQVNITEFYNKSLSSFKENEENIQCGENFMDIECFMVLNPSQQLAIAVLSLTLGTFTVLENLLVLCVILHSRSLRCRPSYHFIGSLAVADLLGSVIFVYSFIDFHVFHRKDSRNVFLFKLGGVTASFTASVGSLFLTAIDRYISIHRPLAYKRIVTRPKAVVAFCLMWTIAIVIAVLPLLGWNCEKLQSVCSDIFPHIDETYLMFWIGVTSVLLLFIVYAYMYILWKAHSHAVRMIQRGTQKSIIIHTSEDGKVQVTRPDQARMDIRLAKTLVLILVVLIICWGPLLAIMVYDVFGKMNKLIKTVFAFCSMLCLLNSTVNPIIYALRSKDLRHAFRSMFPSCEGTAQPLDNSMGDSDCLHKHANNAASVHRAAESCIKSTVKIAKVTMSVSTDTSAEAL", "assay": "Calcium mobilization assay, CB1", "format": "cell-based"}, "CB2": {"biological_target": "CB2 (Homo sapiens, UniProt P34972)", "sequence (P34972 whole entry)": "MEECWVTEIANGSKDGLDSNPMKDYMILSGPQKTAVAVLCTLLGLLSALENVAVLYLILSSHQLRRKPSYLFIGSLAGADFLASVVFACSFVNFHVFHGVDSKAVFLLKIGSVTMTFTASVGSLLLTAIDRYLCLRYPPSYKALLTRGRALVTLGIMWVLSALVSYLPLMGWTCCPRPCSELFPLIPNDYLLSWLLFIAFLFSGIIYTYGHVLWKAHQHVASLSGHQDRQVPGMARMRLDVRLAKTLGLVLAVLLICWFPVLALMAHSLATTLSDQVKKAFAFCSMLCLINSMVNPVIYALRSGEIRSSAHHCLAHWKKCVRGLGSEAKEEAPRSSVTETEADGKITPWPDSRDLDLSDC", "assay": "Calcium mobilization assay, CB2", "format": "cell-based"}, "mu opioid receptor": {"biological_target": "mu opioid receptor (Homo sapiens, UniProt P35372)", "sequence (P35372 whole entry)": "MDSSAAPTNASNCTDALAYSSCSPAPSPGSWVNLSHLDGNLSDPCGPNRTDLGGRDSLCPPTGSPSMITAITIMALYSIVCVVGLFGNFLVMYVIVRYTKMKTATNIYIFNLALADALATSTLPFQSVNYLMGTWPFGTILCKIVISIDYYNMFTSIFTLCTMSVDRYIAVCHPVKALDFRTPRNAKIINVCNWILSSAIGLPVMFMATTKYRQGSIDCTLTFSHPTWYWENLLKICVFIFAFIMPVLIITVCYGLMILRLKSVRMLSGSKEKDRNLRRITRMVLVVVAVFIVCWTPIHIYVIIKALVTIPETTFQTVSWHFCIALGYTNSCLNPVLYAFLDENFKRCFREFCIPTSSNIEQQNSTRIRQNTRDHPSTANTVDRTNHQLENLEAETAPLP", "assay": "Calcium mobilization assay, mu opioid receptor", "format": "cell-based"}, "delta opioid receptor": {"biological_target": "delta opioid receptor (Homo sapiens, UniProt P41143)", "sequence (P41143 whole entry)": "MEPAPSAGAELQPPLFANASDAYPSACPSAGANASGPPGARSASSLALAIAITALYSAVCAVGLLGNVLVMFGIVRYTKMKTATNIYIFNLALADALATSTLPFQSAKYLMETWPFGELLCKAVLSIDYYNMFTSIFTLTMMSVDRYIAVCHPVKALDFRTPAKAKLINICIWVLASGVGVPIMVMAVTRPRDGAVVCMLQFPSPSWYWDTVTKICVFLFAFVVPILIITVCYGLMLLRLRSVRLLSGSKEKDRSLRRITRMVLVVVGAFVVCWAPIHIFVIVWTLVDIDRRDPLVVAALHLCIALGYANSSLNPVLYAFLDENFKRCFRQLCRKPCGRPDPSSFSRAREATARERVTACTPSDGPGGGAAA", "assay": "Calcium mobilization assay, delta opioid receptor", "format": "cell-based"}, "kappa opioid receptor": {"biological_target": "kappa opioid receptor (Homo sapiens, UniProt P41145)", "sequence (P41145 whole entry)": "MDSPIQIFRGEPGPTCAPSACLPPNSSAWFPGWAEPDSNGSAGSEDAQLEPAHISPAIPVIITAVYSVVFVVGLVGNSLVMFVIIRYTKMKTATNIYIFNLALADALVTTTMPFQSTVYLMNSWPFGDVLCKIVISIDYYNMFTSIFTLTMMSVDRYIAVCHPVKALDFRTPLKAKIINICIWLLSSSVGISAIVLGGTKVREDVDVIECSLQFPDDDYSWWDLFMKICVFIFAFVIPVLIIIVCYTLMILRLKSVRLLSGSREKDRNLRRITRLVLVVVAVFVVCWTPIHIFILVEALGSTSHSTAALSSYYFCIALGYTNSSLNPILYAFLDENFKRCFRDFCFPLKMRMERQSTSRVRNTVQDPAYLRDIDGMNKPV", "assay": "Calcium mobilization assay, kappa opioid receptor", "format": "cell-based"}, "APJ (Apelin)": {"biological_target": "T3, APJ (Apelin) (Homo sapiens, UniProt P35414)", "T3 sequence (P35414 1-380)": "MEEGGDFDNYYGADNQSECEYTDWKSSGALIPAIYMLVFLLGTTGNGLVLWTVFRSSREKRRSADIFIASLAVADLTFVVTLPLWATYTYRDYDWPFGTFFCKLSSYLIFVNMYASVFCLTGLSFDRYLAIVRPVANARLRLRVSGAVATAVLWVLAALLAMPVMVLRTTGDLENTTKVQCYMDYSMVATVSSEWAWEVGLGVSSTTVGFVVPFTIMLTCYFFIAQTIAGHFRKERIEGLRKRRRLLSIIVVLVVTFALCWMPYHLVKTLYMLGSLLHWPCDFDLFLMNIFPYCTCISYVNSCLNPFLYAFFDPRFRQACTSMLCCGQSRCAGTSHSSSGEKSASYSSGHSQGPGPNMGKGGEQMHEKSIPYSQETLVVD", "assay": "Calcium mobilization assay, APJ", "format": "cell-based", "summary_of_the_method": "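CHO-Gα16-APJ cells were plated overnight at 30,000 cells/well in DMEM/F12 with 10% FBS and loaded with Calcium 5 dye for 45 min at 37°C. Compound dilutions contained BSA/DMSO: 2.25% BSA/9% DMSO for pretreatment, 0.25% BSA/1% DMSO for treatment. Antagonist mode: 15 min pretreatment, then EC50–EC80 apelin. Fluorescence was read on FLIPR or FlexStation. EC50/IC50 came from a three-parameter logistic fit.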"}, "CaV 3.1": {"biological_target": "CaV 3.1 (Homo sapiens, UniProt O43497)", "assay": "Calcium voltage channel 3.1 calcium mobilization assay", "format": "cell-based"}, "CaV 3.2": {"biological_target": "CaV 3.2 (Homo sapiens, UniProt O95180)", "assay": "Calcium voltage channel 3.2 calcium mobilization assay", "format": "cell-based"}, "TRPV1": {"biological_target": "TRPV1 (Homo sapiens, UniProt Q8NER1)", "sequence (Q8NER1 whole entry)": "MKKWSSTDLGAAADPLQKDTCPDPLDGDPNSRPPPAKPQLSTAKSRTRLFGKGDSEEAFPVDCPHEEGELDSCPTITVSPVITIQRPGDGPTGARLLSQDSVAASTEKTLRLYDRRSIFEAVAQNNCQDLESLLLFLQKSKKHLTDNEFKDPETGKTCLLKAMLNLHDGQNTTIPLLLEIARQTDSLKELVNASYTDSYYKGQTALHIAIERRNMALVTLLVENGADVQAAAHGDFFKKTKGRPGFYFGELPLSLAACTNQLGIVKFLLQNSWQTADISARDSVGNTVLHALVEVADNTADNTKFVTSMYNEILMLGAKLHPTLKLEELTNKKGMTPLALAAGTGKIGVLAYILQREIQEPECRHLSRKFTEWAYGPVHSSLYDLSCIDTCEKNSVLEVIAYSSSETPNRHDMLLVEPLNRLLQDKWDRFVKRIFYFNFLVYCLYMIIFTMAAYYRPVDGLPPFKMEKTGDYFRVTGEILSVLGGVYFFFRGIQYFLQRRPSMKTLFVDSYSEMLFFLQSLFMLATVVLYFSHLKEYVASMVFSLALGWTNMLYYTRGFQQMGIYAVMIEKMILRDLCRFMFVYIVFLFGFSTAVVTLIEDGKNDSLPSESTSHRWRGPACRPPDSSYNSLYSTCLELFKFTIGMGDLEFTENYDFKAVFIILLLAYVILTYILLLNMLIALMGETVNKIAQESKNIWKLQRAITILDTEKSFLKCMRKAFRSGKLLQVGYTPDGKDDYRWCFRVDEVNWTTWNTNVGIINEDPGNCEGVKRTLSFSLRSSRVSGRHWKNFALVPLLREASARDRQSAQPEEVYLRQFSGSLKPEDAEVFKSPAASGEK", "assay": "Calcium mobilization assay, TRPV1", "format": "cell-based", "summary_of_the_method": "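HEK293 cells stably expressing human TRPV1, plated overnight at 30,000 cells/well on PEI-coated plates in DMEM-HG with 10% FBS. Calcium 5 dye in HBSS, 20 mM HEPES, 2.5 mM probenecid, pH 7.4, for 45 min at 37°C. Antagonist mode: 15 min compound pretreatment, then EC50–EC80 capsaicin. Agonist mode: compound added directly. Three-parameter logistic fit.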"}, "NPS receptors [1]": {"test_system": "NPS receptors", "assay": "In vitro calcium mobilization assay, NPS receptor antagonism", "format": "cell-based", "details": "vs 13 receptors and ion channels of Table 1"}, "NPS receptors [2]": {"test_system": "NPS receptors", "details": "calcium mobilization; ref Zhang et al., 2008; cited from earlier work"}, "[3]": {"test_system": "food-maintained responding", "details": "rats, ref Schmoutz et al., 2012, cited from earlier work"}, "[4]": {"test_system": "cocaine self-administration", "details": "rats; 5–30 mg/kg i.p.; ref Schmoutz et al., 2012; cited from earlier work"}},
  "note": "Structures can show the parent of a compound that is named as a salt.",
  "data": [
    {"molecule": "CCCC(C(=O)c1ccc2c(c1)OCO2)N1CCCC1.Cl", "note": "(racemic) [MDPV, (±)-3,4-methylenedioxypyrovalerone HCl, reference compound]", "values": [
      {"measurement": "Effect on ICSS, drug alone", "setting": "ICSS in rats; 3.2 mg/kg MDPV vs vehicle + vehicle", "value": "facilitated ICSS across a broad range of frequencies (1.75–2.05 log Hz)"}
    ]},
    {"molecule": "COC(=O)[C@H]1[C@@H](OC(=O)c2ccccc2)C[C@@H]2CC[C@H]1N2C", "note": "[Cocaine, (−)-Cocaine HCl, reference compound]", "values": [
      {"measurement": "Effect on ICSS, drug alone", "setting": "ICSS in rats; 10 mg/kg cocaine", "value": "facilitated ICSS across a broad range of six frequencies (1.75–2.0 log Hz)"}
    ]},
    {"molecule": "O=C(NCCN1CCCCC1)N1CCN2C(=O)OC(c3ccccc3)(c3ccccc3)C2C1", "note": "(stereo not shown) [RTI-118, 3-oxo-1,1-diphenyl-N-(2-(piperidin-1-yl)ethyl)tetrahydro-1H-oxazolo[3,4-a]pyrazine-7(3H)-carboxamide]", "values": [
      {"measurement": "EC50", "setting": "5HT1A", "value": "> 10", "unit": "µM"},
      {"measurement": "IC50", "setting": "5HT1A", "value": "> 10", "unit": "µM"},
      {"measurement": "EC50", "setting": "5HT2A", "value": "> 10", "unit": "µM"},
      {"measurement": "IC50", "setting": "5HT2A", "value": "> 10", "unit": "µM"},
      {"measurement": "EC50", "setting": "5HT2B", "value": "> 10", "unit": "µM"},
      {"measurement": "IC50", "setting": "5HT2B", "value": "> 10", "unit": "µM"},
      {"measurement": "EC50", "setting": "hTAAR1", "value": "> 10", "unit": "µM"},
      {"measurement": "IC50", "setting": "hTAAR1", "value": "> 10", "unit": "µM"},
      {"measurement": "EC50", "setting": "CB1", "value": "> 10", "unit": "µM"},
      {"measurement": "IC50", "setting": "CB1", "value": "> 10", "unit": "µM"},
      {"measurement": "EC50", "setting": "CB2", "value": "> 10", "unit": "µM"},
      {"measurement": "IC50", "setting": "CB2", "value": "> 10", "unit": "µM"},
      {"measurement": "EC50", "setting": "mu opioid receptor", "value": "> 10", "unit": "µM"},
      {"measurement": "IC50", "setting": "mu opioid receptor", "value": "> 10", "unit": "µM"},
      {"measurement": "EC50", "setting": "delta opioid receptor", "value": "> 10", "unit": "µM"},
      {"measurement": "IC50", "setting": "delta opioid receptor", "value": "> 10", "unit": "µM"},
      {"measurement": "EC50", "setting": "kappa opioid receptor", "value": "> 10", "unit": "µM"},
      {"measurement": "IC50", "setting": "kappa opioid receptor", "value": "> 10", "unit": "µM"},
      {"measurement": "EC50", "setting": "APJ (Apelin)", "value": "> 10", "unit": "µM"},
      {"measurement": "IC50", "setting": "APJ (Apelin)", "value": "> 10", "unit": "µM"},
      {"measurement": "IC50", "setting": "CaV 3.1", "value": "> 10", "unit": "µM"},
      {"measurement": "IC50", "setting": "CaV 3.2", "value": "> 10", "unit": "µM"},
      {"measurement": "EC50", "setting": "TRPV1", "value": "> 10", "unit": "µM"},
      {"measurement": "IC50", "setting": "TRPV1", "value": "> 10", "unit": "µM"},
      {"measurement": "Selectivity for NPS receptors relative to the other targets", "setting": "NPS receptors [1]", "value": "at least 100 fold"},
      {"measurement": "Effect on ICSS, drug alone", "setting": "ICSS in rats; 10 mg/kg RTI-118", "value": "significantly increased ICSS at one frequency (1.9 log Hz)"},
      {"measurement": "Effect of pretreatment on MDPV-induced facilitation of ICSS", "setting": "ICSS in rats; 32 mg/kg RTI-118 + 3.2 mg/kg MDPV", "value": "did not alter MDPV-induced facilitation of ICSS"},
      {"measurement": "Effect on ICSS, drug alone", "setting": "ICSS in rats; 32 mg/kg RTI-118, first group of rats", "value": "significantly decreased ICSS at only one frequency (2.05 log Hz)"},
      {"measurement": "Effect on ICSS, drug alone", "setting": "ICSS in rats; 32 mg/kg RTI-118, second group of rats (MDPV study)", "value": "did not significantly alter ICSS at any frequency"},
      {"measurement": "Effect on ICSS, drug alone", "setting": "ICSS in rats; low doses of 3.2–10 mg/kg RTI-118", "value": "had little effect on ICSS"},
      {"measurement": "Effect of pretreatment on cocaine-induced facilitation of ICSS", "setting": "ICSS in rats; pretreatment + 10 mg/kg cocaine vs vehicle + 10 mg/kg cocaine", "value": "attenuation of cocaine effects was statistically significant only at the highest RTI-118 dose (32 mg/kg)"},
      {"measurement": "Ke value as an antagonist at NPS receptors", "setting": "NPS receptors [2]", "value": "109 ± 23", "unit": "nM"},
      {"measurement": "Reduction in rates of food-maintained responding", "setting": "[3]; 30 mg/kg", "value": "up to 20%"},
      {"measurement": "Effect on rates of food-maintained responding", "setting": "[3]; doses up to 20 mg/kg IP", "value": "had no effect on rates of food-maintained responding"},
      {"measurement": "Effect on cocaine self-administration", "setting": "[4]", "value": "dose-dependent and nearly complete elimination of cocaine self-administration"}
    ]}
  ]
}
